According to ChEMBL document CHEMBL1250516, “Potent and fully noncompetitive peptidomimetic inhibitor of multidrug resistance P-glycoprotein” (J Med Chem, 2010):
Square brackets hold non-standard residues; d marks the D form. Peptide text beside a SMILES is read from it. * marks the point of attachment. Hyp = O=C(O)[C@@H]1C[C@@H](O)CN1; Aad = N[C@@H](CCCC(=O)O)C(=O)O; Cbz = O=C(OCc1ccccc1)*; PhAc = O=C(Cc1ccccc1)*; Boc = CC(C)(C)OC(=O)*; OBn = c1ccc(CO*)cc1; Bn = c1ccc(C*)cc1; OtBu = CC(C)(C)O*; tBu = CC(C)(C)*

How the values were obtained:
[1] = target: T1, MDR1 (P-glycoprotein, ABCB1) (Homo sapiens, UniProt P08183); test: Inhibition of human MDR1 expressed in mouse NIH3T3 cells assessed as inhibition of drug efflux in at 10 uM by flow cytometry; type: cell-based; conditions: mouse NIH3T3 cells expressing human MDR1
P-glycoprotein (ABCB1) = P-glycoprotein (ABCB1) (Homo sapiens, UniProt P08183); test: Inhibition of p-glycoprotein expressed in human K562/R7 cells assessed as inhibition of drug efflux at 10 uM by flow cytometry; type: cell-based; conditions: K562/R7 cells expressing P-glycoprotein
Summary of the method: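 K562/R7 cells (1×10⁶/mL RPMI 1640) were incubated for 1 h at 37 °C with 10 μM daunorubicin (final), with or without 10 μM compound. Cells were washed in ice-cold PBS, kept on ice, and retained fluorescence was read by flow cytometry. Cyclosporin A served as positive control. Duplicate experiments carried out twice.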

[2] = target: T1, MDR1 (P-glycoprotein, ABCB1); test: Inhibition of human MDR1 expressed in mouse NIH3T3 cells assessed as inhibition of drug efflux in at 2 uM by flow cytometry; type: cell-based; conditions: mouse NIH3T3 cells expressing human MDR1
[3] = target: T2, ATP-dependent translocase ABCB1 (Homo sapiens, UniProt P08183); test: Inhibition of human MDR1 expressed in mouse NIH3T3 cells assessed as potentiation of daunorubicin-mediated cytotoxicity at 1 uM; type: cell-based; conditions: nih3t3, 1 µM
Summary of the method: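 Control NIH3T3 and NIH3T3/P-gp cells were seeded at 2500 cells/well and settled for 24 h. They were then exposed for 72 h at 37 °C in 5% CO2 to increasing daunorubicin concentrations with 1 μM modulator. Survival was read by MTT, with 100% taken as cell number without anticancer drug.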

[4] = Cytotoxicity against mouse NIH/3T3 cells expressing human MDR1 assessed as decrease in cell viability at > 2 uM after 72 hrs by MTT assay; type: ADME, cell-based; conditions: nih3t3, 72 h
Summary of the method: (§1)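 Parental NIH3T3 or NIH3T3/P-gp (human MDR1-G185 transfected) cells were seeded at 2500 cells/well and allowed to attach for 24 h at 37 °C in 5% CO2. Compound was added at increasing concentrations in 1% DMSO and incubated for 72 h. Viability was read by MTT colorimetric assay. 100% survival was taken as cell number without compound.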

[5] = Cytotoxicity against mouse NIH/3T3 cells assessed as effect on cell viability up to 1 uM after 72 hrs by MTT assay; type: cell-based; conditions: nih3t3, 72 h; summary of the method: as §1
[6] = target: MRP1 (multidrug resistance-associated protein 1) (Homo sapiens, UniProt P33527); test: Inhibition of MRP1 expressed in BHK cells assessed as inhibition of drug efflux at 10 uM; type: cell-based; conditions: hamster, BHK cells expressing MRP1
Summary of the method: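 BHK-21 cells expressing MRP1 were treated with compound at 10 μM in a flow-cytometric drug efflux inhibition assay. % inhibition of efflux was calculated as for the P-gp assay. Duplicates run twice.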

[7] = target: T2, ATP-dependent translocase ABCB1; test: Displacement of daunorubicin form R-site of human MDR1 expressed in mouse NIH3T3 cells at 0.11 to 1 uM by noncompetitive binding assay
[8] = Cytotoxicity against mouse NIH/3T3 cells assessed as decrease in cell viability at > 2 uM after 72 hrs by MTT assay; type: cell-based; conditions: nih3t3, 72 h; summary of the method: as §1
[9] = target: T2, ATP-dependent translocase ABCB1; test: Displacement of daunorubicin form H-site of human MDR1 expressed in mouse NIH3T3 cells at 0.11 to 1 uM by noncompetitive binding assay; type: cell-based; conditions: in the assay text read “Hoechst 33342” for “daunorubicin”
Summary of the method: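 NIH3T3/P-gp and NIH3T3 cells (10⁵) were incubated with daunorubicin (5, 10, 15, 20 μM) or Hoechst 33342 (0–10 μM), with inhibitor at 0, 0.11, 0.22, 0.33 or 1 μM. Drug retained inside the cells after 1 h was measured by flow cytometry. Data were fitted to Michaelis–Menten to give Rmax and KM. KI came from Rmax⁰ = Rmax/(1+[I]/KI). Mean of two duplicate experiments.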

[10] = Cytotoxicity against mouse NIH/3T3 cells expressing human MDR1 assessed as effect on cell viability up to 1 uM after 72 hrs by MTT assay; type: ADME, cell-based; conditions: nih3t3, 72 h; summary of the method: as §1
[11] = target: T2, ATP-dependent translocase ABCB1; test: Inhibition of human MDR1 expressed in mouse NIH3T3 cells assessed as inhibition of drug efflux by flow cytometry; type: cell-based
BCRP (ABCG2) = target: T3, BCRP (ABCG2) (Homo sapiens, UniProt Q9UNQ0); test: Inhibition of BCRP expressed in HEK293 cells assessed as inhibition of drug efflux at 10 uM by flow cytometry; type: cell-based; conditions: HEK293 cells expressing BCRP
T3 sequence (Q9UNQ0 whole entry): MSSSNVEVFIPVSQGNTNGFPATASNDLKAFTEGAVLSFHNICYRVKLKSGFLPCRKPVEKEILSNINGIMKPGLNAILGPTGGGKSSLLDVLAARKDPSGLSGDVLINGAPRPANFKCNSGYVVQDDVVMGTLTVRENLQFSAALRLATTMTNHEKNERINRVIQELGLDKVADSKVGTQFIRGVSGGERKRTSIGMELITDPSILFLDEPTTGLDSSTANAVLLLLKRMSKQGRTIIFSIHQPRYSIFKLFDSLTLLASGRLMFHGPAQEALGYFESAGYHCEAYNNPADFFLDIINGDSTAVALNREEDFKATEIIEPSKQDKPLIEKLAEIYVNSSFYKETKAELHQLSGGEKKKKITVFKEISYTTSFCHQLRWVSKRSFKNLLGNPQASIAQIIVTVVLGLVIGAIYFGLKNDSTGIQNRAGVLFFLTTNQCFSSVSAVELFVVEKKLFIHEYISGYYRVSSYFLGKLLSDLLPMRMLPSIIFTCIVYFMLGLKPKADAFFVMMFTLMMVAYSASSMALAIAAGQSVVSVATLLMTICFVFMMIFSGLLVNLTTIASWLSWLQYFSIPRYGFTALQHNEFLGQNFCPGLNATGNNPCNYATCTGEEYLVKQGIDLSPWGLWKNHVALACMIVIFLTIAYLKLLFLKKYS
Summary of the method: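 Human embryonic kidney 293 cells transfected with BCRP/ABCG2, tested with each compound at 10 μM. Intracellular fluorescent transported drug measured by flow cytometry. % efficacy = 100 × (FA − FBG)/(Fe − FBG): FA is transporter-expressing cells with drug, FBG is without drug (background), and Fe is control cells lacking the transporter. Mean of duplicate experiments carried out twice.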

T1 sequence (P08183 whole entry): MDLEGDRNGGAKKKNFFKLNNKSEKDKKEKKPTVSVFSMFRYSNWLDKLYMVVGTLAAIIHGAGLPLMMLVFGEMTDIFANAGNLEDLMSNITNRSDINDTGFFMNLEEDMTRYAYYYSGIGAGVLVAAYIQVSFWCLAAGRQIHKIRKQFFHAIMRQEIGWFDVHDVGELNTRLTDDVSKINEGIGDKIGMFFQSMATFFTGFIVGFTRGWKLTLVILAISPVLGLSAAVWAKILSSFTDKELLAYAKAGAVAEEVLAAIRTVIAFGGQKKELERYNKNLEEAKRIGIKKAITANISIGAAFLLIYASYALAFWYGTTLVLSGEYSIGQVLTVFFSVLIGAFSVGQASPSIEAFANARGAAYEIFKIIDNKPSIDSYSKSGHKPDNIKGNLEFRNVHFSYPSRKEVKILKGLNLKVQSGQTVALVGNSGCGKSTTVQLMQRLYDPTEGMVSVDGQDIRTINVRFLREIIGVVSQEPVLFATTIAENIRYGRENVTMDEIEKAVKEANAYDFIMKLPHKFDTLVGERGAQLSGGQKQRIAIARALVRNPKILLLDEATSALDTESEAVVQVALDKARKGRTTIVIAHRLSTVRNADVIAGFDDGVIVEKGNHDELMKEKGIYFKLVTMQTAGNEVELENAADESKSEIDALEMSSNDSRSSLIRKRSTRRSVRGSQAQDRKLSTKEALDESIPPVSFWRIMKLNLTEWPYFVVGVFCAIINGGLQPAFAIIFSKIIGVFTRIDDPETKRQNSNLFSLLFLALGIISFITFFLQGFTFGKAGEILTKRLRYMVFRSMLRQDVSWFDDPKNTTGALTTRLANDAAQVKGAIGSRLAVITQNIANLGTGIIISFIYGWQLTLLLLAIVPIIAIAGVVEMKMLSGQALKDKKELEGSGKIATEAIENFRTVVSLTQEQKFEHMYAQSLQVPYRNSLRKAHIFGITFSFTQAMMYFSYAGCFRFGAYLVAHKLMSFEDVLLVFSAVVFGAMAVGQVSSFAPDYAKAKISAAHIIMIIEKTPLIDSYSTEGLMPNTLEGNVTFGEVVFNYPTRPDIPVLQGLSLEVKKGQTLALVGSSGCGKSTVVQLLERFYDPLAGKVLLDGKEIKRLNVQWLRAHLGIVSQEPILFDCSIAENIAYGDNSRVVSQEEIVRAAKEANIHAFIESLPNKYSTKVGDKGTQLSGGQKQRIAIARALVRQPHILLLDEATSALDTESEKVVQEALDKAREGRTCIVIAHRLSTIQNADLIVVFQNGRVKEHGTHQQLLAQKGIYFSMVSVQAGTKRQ
Chain of P-glycoprotein (ABCB1) (P08183 whole entry): as above
T2 sequence (P08183 whole entry): as above

SMILES | inhibition at 10 µM [1] [%] | inhibition at 10 µM (P-glycoprotein (ABCB1)) [%] | further results
CC(C)(C)OC(=O)N[C@@H](CC(=O)OCc1ccccc1)C(=O)CCC(=O)N[C@@H](CCCCNC(=O)OCc1ccccc1)C(=O)OC(C)(C)C | 67.7 |  | 
CC(C)(C)OC(=O)N[C@@H](CCCC(=O)OCc1ccccc1)C(=O)N[C@@H](CCCCNC(=O)OCc1ccccc1)C(=O)OC(C)(C)C (Boc-[Aad](OBn)-Lys(Cbz)-OtBu) | 97.8 | 65.5 | inhibition at 2 µM [2]: 37%
O=C(CCC(=O)N[C@@H](CCC(=O)OCc1ccccc1)C(=O)OCc1ccccc1)N[C@@H](CCC(=O)OCc1ccccc1)C(=O)OCc1ccccc1 [REVERSIN 213] | 26.6 |  | 
CC(C)(C)OC(=O)[C@H](CCCCNC(=O)OCc1ccccc1)NC[C@@H]1C[C@@H](OCc2ccccc2)CN1C(=O)OC(C)(C)C |  | 77.6 | inhibition (INH) [3]: Active; Activity [4]: Toxic; Activity [5]: Non-toxic; inhibition at 10 µM [6]: 9%; Activity [7]: Active; Activity [8]: Toxic; Activity [9]: Active; Activity [10]: Non-toxic
CC(C)(C)OC(=O)N[C@@H](CCCOC(=O)C1CCCCC1)C(=O)N[C@@H](CCCCNC(=O)OCc1ccccc1)C(=O)OC(C)(C)C | 82.3 | 80.4 | inhibition at 2 µM [2]: 35.7%
CC(C)(C)OC(=O)CNC(=O)[C@H](Cc1ccc(OC(C)(C)C)cc1)NC(=O)OC(C)(C)C | 93.4 |  | inhibition at 2 µM [2]: 38%
CC(C)(C)OC(=O)CC[C@H](NC(=O)OC(C)(C)C)C(=O)N[C@@H](CCCCNC(=O)OCc1ccccc1)C(=O)OC(C)(C)C (Boc-Glu(OtBu)-Lys(Cbz)-OtBu) | 37.2 |  | 
O=C(CCC(=O)N[C@@H](CCC(=O)OCC1CCCCC1)C(=O)OCc1ccccc1)N[C@@H](CCC(=O)OCc1ccccc1)C(=O)OCc1ccccc1 | 29.3 |  | 
CC(C)(C)OC(=O)N[C@@H](CC(=O)OCc1ccccc1)C(=O)N[C@@H](CCCCNC(=O)OCc1ccccc1)C(=O)OC(C)(C)C [REVERSIN 121] (Boc-Asp(OBn)-Lys(Cbz)-OtBu) | 75.8 | 88 | IC50 [11]: 1.41 µM
CC(C)(C)OC(=O)N[C@@H](Cc1ccc(OC(C)(C)C)cc1)C(=O)N[C@@H](CCCCNC(=O)OCc1ccccc1)C(=O)OC(C)(C)C (Boc-Tyr(tBu)-Lys(Cbz)-OtBu) | 34 |  | 
CC(C)(C)OC(=O)N[C@@H](Cc1ccc(OC(C)(C)C)cc1)C(=O)CS(=O)(=O)c1ccccc1 | 49.1 |  | 
CC(C)(C)OC(=O)N[C@@H](CCOC(=O)C1CCCCC1)C(=O)N[C@@H](CCCCNC(=O)OCc1ccccc1)C(=O)OC(C)(C)C | 61.8 |  | 
CC(C)(C)OC(=O)N[C@@H](CCOCc1ccccc1)C(=O)N[C@@H](CCCCNC(=O)OCc1ccccc1)C(=O)OC(C)(C)C | 49.2 |  | 
CC(C)(C)OC(=O)[C@H](CCCCNC(=O)OCc1ccccc1)NC(=O)[C@@H]1C[C@@H](OC(=O)Cc2ccccc2)CN1C(=O)OC(C)(C)C (Boc-[Hyp](PhAc)-Lys(Cbz)-OtBu) | 68.2 | 88.2 | inhibition at 10 µM (BCRP (ABCG2)): 10%
CC(C)(C)OC(=O)[C@H](CCCCNC(=O)OCc1ccccc1)NC(=O)[C@@H]1C[C@@H](OC(=O)C2CCCCC2)CN1C(=O)OC(C)(C)C | 106 | 94.9 | IC50 [11]: 1.68 µM; inhibition at 10 µM (BCRP (ABCG2)): 11.2%
CC(C)(C)OC(=O)N[C@@H](CCC(=O)OCc1ccccc1)C(=O)N[C@@H](CCCCNC(=O)OCc1ccccc1)C(=O)OC(C)(C)C (Boc-Glu(OBn)-Lys(Cbz)-OtBu) | 63.7 |  | 
CC(C)(C)OC(=O)[C@H](CCCCNC(=O)OCc1ccccc1)NC(=O)[C@@H]1C[C@@H](OCc2ccccc2)CN1C(=O)OC(C)(C)C (Boc-[Hyp](Bn)-Lys(Cbz)-OtBu) |  | 83.5 | inhibition at 2 µM [2]: 120%; inhibition at 10 µM [6]: 7%
CC(C)(C)OC(=O)CC(C(O)[C@H](Cc1ccc(OC(C)(C)C)cc1)NC(=O)OC(C)(C)C)S(=O)(=O)c1ccccc1 (stereo not given in full) | 104 |  | 
CC(C)(C)OC(=O)CCC[C@@H](Cc1ccc(OC(C)(C)C)cc1)NC(=O)OC(C)(C)C | 78.7 |  | 
CC(C)(C)OC(=O)N[C@@H](CC(=O)OCc1ccccc1)C(=O)C[C@H](CCCCNC(=O)OCc1ccccc1)C(=O)OCc1ccccc1 | 35.7 |  | 
CC(C)(C)OC(=O)[C@H](CCCCNC(=O)OCc1ccccc1)NC(=O)[C@@H]1C[C@@H](OCC2CCCCC2)CN1C(=O)OC(C)(C)C | 76.6 | 79.8 | inhibition at 2 µM [2]: 82.2%
CC(C)(C)OC(=O)N[C@H](CN[C@@H](CCCCNC(=O)OCc1ccccc1)C(=O)OC(C)(C)C)Cc1ccc(OC(C)(C)C)cc1 | 49.1 |  | 
CC(C)(C)OC(=O)N[C@@H](CCOC(=O)Cc1ccccc1)C(=O)N[C@@H](CCCCNC(=O)OCc1ccccc1)C(=O)OC(C)(C)C | 59.6 |  | 
CC(C)(C)OC(=O)CC(C(=O)[C@H](Cc1ccc(OC(C)(C)C)cc1)NC(=O)OC(C)(C)C)S(=O)(=O)c1ccccc1 (stereo not given in full) | 106 |  | IC50 [11]: 1.55 µM
CC(C)(C)OC(=O)C/C=C/[C@H](Cc1ccc(OC(C)(C)C)cc1)NC(=O)OC(C)(C)C | 71.2 |  | 
